Drawing on ChEMBL document CHEMBL1649395, “Synthesis and antibacterial activity of novel ketolides with 11,12-sulfur contained aryl alkyl side chains” (2011), this text covers MIC for four compounds.

≈ marks a conversion by molar mass, not a printed value.

Holding throughout (format): functional
The subject of experiment [1] is Staphylococcus aureus. Nature of the experiment: Antibacterial activity against methicillin-susceptible Staphylococcus aureus ATCC 29213 by broth microdilution method. Put shortly:
(§1)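 Strains were ATCC reference strains or clinical isolates from China's national antimicrobial resistance surveillance network (MOHNARIN). In vitro activity was measured by broth microdilution following NCCLS recommendations. Results are reported as minimum inhibitory concentration (MIC) in mg/L.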
For orientation: Broth dilution looks for growth in wells or tubes with falling amounts of substance.

For experiment [2], the system named is Haemophilus influenzae. Nature of the experiment: Antibacterial activity against erythromycin-susceptible Haemophilus influenzae 07O114 by broth microdilution method. In a few lines: as §1
Experiment [3] relates to Streptococcus pyogenes. Briefly: Antibacterial activity against erythromycin-susceptible Streptococcus pyogenes 07U084 by broth microdilution method. Put shortly:
as §1

Experiment [4] has as its system Staphylococcus epidermidis. Nature of the experiment: Antibacterial activity against methicillin-resistant Staphylococcus epidermidis 07R066 by broth microdilution method. Put shortly:
(§2)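 Clinical isolates were supplied by China's Ministry of Health National Antimicrobial Resistance Investigation Net (MOHNARIN). Activity was reported as minimum inhibitory concentration (MIC), determined by broth microdilution following NCCLS recommendations.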

The subject of experiment [5] is Staphylococcus epidermidis. Briefly: Antibacterial activity against methicillin-susceptible Staphylococcus epidermidis 07T202 by broth microdilution method. Put shortly:
as §1

The subject of experiment [6] is Streptococcus pneumoniae. Nature of the experiment: Antibacterial activity against erythromycin-susceptible Streptococcus pneumoniae ATCC 49619 by broth microdilution method. Put shortly: as §1
Experiment [7] has as its system Staphylococcus epidermidis. Briefly: Antibacterial activity against methicillin-susceptible Staphylococcus epidermidis 07C134 by broth microdilution method. In a few lines: as §2
Experiment [8] has as its system Haemophilus influenzae. Briefly: Antibacterial activity against erythromycin-susceptible Haemophilus influenzae ATCC 49247 by broth microdilution method. Put shortly: as §1
The subject of experiment [9] is Haemophilus influenzae. Nature of the experiment: Antibacterial activity against erythromycin-susceptible Haemophilus influenzae 07O339 by broth microdilution method. Put shortly:
as §1

The test system of experiment [10] is Streptococcus pyogenes. Nature of the experiment: Antibacterial activity against erythromycin-susceptible Streptococcus pyogenes 07U086 by broth microdilution method. In a few lines:
as §1

Experiment [11] relates to Staphylococcus epidermidis. Briefly: Antibacterial activity against methicillin-resistant Staphylococcus epidermidis 07A066 by broth microdilution method. Put shortly:
as §2

Experiment [12] has as its system Haemophilus influenzae. Nature of the experiment: Antibacterial activity against erythromycin-susceptible Haemophilus influenzae 07O394 by broth microdilution method. Put shortly:
as §1

The test system of experiment [13] is Staphylococcus aureus. Nature of the experiment: Antibacterial activity against methicillin-susceptible Staphylococcus aureus ANS46 by broth microdilution method. Put shortly: as §1
Experiment [14] relates to Streptococcus pneumoniae. Briefly: Antibacterial activity against erythromycin-resistant Streptococcus pneumoniae 07P390 by broth microdilution method. In a few lines: as §2
The test system of experiment [15] is Streptococcus pyogenes. Briefly: Antibacterial activity against erythromycin-resistant Streptococcus pyogenes 01-533 by broth microdilution method. In a few lines:
as §2

Experiment [16] concerns Streptococcus pyogenes. Nature of the experiment: Antibacterial activity against erythromycin-resistant Streptococcus pyogenes 03-233 by broth microdilution method. Put shortly:
as §2

Experiment [17] concerns Streptococcus pneumoniae. Nature of the experiment: Antibacterial activity against erythromycin-susceptible Streptococcus pneumoniae 07H252 by broth microdilution method. Put shortly:
as §1

In experiment [18] the test system is Streptococcus pneumoniae. Briefly: Antibacterial activity against erythromycin-resistant Streptococcus pneumoniae 07D201 by broth microdilution method. In a few lines:
as §2

`CC[C@H]1OC(=O)[C@H](C)C(=O)[C@H](C)[C@@H](O[C@@H]2O[C@H](C)C[C@H](N(C)C)[C@H]2O)[C@@](C)(OC)C[C@@H](C)C(=O)[C@H](C)[C@H]2N(CCCSc3nc4ccccc4[nH]3)C(=O)O[C@]12C`: the MIC was 0.125 µg/mL (≈ 0.156 µM) in the experiment on Staphylococcus aureus [1]; 2 µg/mL (≈ 2.49 µM) with Haemophilus influenzae [2]; 0.016 µg/mL (≈ 0.0199 µM) in the experiment with Streptococcus pyogenes [3]; 0.062 µg/mL (≈ 0.0772 µM) in experiment [4]; above 16 µg/mL in experiment [5]; 0.016 µg/mL (≈ 0.0199 µM) against Streptococcus pneumoniae [6]. Further, the MIC was determined as 0.062 µg/mL (≈ 0.0772 µM) in experiment [7]; 4 µg/mL (≈ 4.98 µM) against Haemophilus influenzae [8]; 2 µg/mL (≈ 2.49 µM) against Haemophilus influenzae [9]; 0.016 µg/mL (≈ 0.0199 µM) in the experiment on Streptococcus pyogenes [10]; 0.125 µg/mL (≈ 0.156 µM) in experiment [11]; 2 µg/mL (≈ 2.49 µM) against Haemophilus influenzae [12]. For the same compound, the MIC in the experiment with Staphylococcus aureus [13] is above 16 µg/mL.
Take `CC[C@H]1OC(=O)[C@H](C)C(=O)[C@H](C)[C@@H](O[C@@H]2O[C@H](C)C[C@H](N(C)C)[C@H]2O)[C@@](C)(OC)C[C@@H](C)C(=O)[C@H](C)[C@H]2N(CCCSc3nc(-c4cccnc4)c[nH]3)C(=O)O[C@]12C`: the MIC came to 0.125 µg/mL (≈ 0.151 µM) with Staphylococcus aureus [1]; 2 µg/mL (≈ 2.41 µM) in the experiment on Haemophilus influenzae [2]; 0.031 µg/mL (≈ 0.0373 µM) in the experiment with Streptococcus pyogenes [3]; 0.125 µg/mL (≈ 0.151 µM) in experiment [4]; 0.031 µg/mL (≈ 0.0373 µM) in the experiment with Streptococcus pneumoniae [14]; 0.125 µg/mL (≈ 0.151 µM) with Streptococcus pyogenes [15]. For the same compound, the MIC in [5] worked out at 32 µg/mL (≈ 38.6 µM); with Streptococcus pyogenes [16], 1 µg/mL (≈ 1.2 µM); in the experiment with Streptococcus pneumoniae [6], 0.062 µg/mL (≈ 0.0747 µM); with Streptococcus pneumoniae [17], 0.25 µg/mL (≈ 0.301 µM); in [7], 0.125 µg/mL (≈ 0.151 µM); in the experiment on Haemophilus influenzae [8], 2 µg/mL (≈ 2.41 µM). The MIC against Haemophilus influenzae [9] was 2 µg/mL (≈ 2.41 µM); with Streptococcus pneumoniae [18] it was 4 µg/mL (≈ 4.82 µM); with Streptococcus pyogenes [10], 0.031 µg/mL (≈ 0.0373 µM); in experiment [11] it was 0.125 µg/mL (≈ 0.151 µM); with Haemophilus influenzae [12] it was 2 µg/mL (≈ 2.41 µM); in the experiment on Staphylococcus aureus [13], above 32 µg/mL.
Turning to `CC[C@H]1OC(=O)[C@H](C)C(=O)[C@H](C)[C@@H](O[C@@H]2O[C@H](C)C[C@H](N(C)C)[C@H]2O)[C@@](C)(OC)C[C@@H](C)C(=O)/C(C)=C/[C@]1(C)OC(=O)NCCCSc1nc2cc([N+](=O)[O-])ccc2[nH]1`, the MIC against Staphylococcus aureus [1] was 1 µg/mL (≈ 1.18 µM); against Haemophilus influenzae [2], 16 µg/mL (≈ 18.9 µM); against Streptococcus pyogenes [3], 0.125 µg/mL (≈ 0.147 µM); in [4], 1 µg/mL (≈ 1.18 µM); in experiment [5], above 16 µg/mL; in the experiment on Streptococcus pneumoniae [6], 0.125 µg/mL (≈ 0.147 µM). The MIC in [7] is 1 µg/mL (≈ 1.18 µM); with Haemophilus influenzae [8], 16 µg/mL (≈ 18.9 µM); against Haemophilus influenzae [9], above 16 µg/mL; against Streptococcus pyogenes [10], 0.125 µg/mL (≈ 0.147 µM); in [11], 1 µg/mL (≈ 1.18 µM); against Haemophilus influenzae [12], above 16 µg/mL. In the experiment on Staphylococcus aureus [13], this compound registered an MIC above 16 µg/mL.
Consider `CC[C@H]1OC(=O)[C@H](C)C(=O)[C@H](C)[C@@H](O[C@@H]2O[C@H](C)C[C@H](N(C)C)[C@H]2O)[C@@](C)(OC)C[C@@H](C)C(=O)[C@H](C)[C@H]2N(CCCSc3nnnn3-c3ccccc3)C(=O)O[C@]12C`, for which the MIC amounted to 0.25 µg/mL (≈ 0.301 µM) against Staphylococcus aureus [1]; 16 µg/mL (≈ 19.3 µM) in the experiment on Haemophilus influenzae [2]; 0.125 µg/mL (≈ 0.15 µM) against Streptococcus pyogenes [3]; 0.25 µg/mL (≈ 0.301 µM) in experiment [4]; 0.5 µg/mL (≈ 0.602 µM) in the experiment on Streptococcus pneumoniae [14]; 2 µg/mL (≈ 2.41 µM) against Streptococcus pyogenes [15]. The MIC in [5] was above 32 µg/mL; against Streptococcus pyogenes [16], above 32 µg/mL; in the experiment on Streptococcus pneumoniae [6], 0.125 µg/mL (≈ 0.15 µM); against Streptococcus pneumoniae [17], 1 µg/mL (≈ 1.2 µM); in [7] it was 0.5 µg/mL (≈ 0.602 µM); in the experiment with Haemophilus influenzae [8] it was 16 µg/mL (≈ 19.3 µM). Further, the MIC in the experiment with Haemophilus influenzae [9] is 32 µg/mL (≈ 38.5 µM); with Streptococcus pneumoniae [18] it was above 32 µg/mL; against Streptococcus pyogenes [10], 0.125 µg/mL (≈ 0.15 µM); in experiment [11], 0.5 µg/mL (≈ 0.602 µM); in the experiment on Haemophilus influenzae [12], 32 µg/mL (≈ 38.5 µM); against Staphylococcus aureus [13] it was above 32 µg/mL.
